AHR activator = activators of human aryl hydrocarbon receptor | AHR-responsive luciferase reporter cells, luminescence | activation, % at 5 µM | hit rate 2.5% among 320,000; in the data active means activation above about 47%
Target sequence (P35869 whole entry, looked up): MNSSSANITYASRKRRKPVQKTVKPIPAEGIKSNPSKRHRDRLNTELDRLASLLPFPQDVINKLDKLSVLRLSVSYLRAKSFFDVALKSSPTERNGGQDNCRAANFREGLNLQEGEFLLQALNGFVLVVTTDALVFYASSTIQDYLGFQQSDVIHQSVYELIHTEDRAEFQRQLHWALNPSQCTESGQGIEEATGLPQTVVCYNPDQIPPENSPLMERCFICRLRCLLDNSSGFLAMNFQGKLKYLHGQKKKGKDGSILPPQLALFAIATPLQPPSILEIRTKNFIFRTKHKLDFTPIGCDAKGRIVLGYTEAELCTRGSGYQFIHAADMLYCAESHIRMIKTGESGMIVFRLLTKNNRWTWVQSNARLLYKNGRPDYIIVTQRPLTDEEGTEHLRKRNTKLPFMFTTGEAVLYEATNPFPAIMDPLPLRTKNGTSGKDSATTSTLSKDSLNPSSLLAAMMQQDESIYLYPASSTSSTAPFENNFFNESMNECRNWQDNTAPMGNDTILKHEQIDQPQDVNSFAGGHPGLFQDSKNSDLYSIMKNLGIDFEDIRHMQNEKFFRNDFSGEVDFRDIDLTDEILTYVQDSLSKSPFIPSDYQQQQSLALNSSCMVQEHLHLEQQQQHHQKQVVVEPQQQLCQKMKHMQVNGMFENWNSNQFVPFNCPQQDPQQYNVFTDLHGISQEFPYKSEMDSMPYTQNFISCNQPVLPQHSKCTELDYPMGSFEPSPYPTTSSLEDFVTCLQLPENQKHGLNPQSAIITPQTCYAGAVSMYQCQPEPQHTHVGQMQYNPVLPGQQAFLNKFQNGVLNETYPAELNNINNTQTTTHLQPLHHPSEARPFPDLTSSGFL
Efflux pump inh = blocks antifungal efflux pumps in multiplex yeast assay; inhibition, % at 10 µM; hit rate 0.44% among 330,000; AID 485275; S. cerevisiae Candida pump triplex, Nile Red efflux;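 active means plate passing quality check with inhibition over a set limit, or well fluorescence over plate mean plus 4 SD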;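 further: Nile Red retained in pooled yeast measured as flow cytometry median fluorescence; higher means more Nile Red kept so more efflux inhibition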
SMARCA2 activ = activators of SMARCA2 function. MG213 cells, MMTV-luciferase reporter, dexamethasone, overnight. activation, % at 9.1 µM. hit rate 1% among 370,000; in the data active means activation above about 7.8%
TAG inh = inhibitors of triacylglycerol accumulation | inhibition, % at 12.5 µM | AID 651582 | H9c2 cells, Nile Red lipid (TAG) fluorescence; cells loaded with 200 µM oleic acid | hit rate 0.66% among 230,000;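 active means pattern-corrected inhibition of lipid staining of at least 50% with the nuclear-stain viability signal not falling by more than 50%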
Tb MetRS inh = Trypanosoma brucei MetRS inhibition; hit rate 0.4% among 360,000; inhibition, % at 11.9 µM; AID 624268; purified T. brucei MetRS, ATP depletion, Kinase-Glo luminescence;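 active means inhibition above a per-plate cutoff of the control wells' mean inhibition plus 3 SD, cut at about 5.5% in these data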
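Material – parasite MetRS enzyme · Medium – HEPES-MgCl2-KCl buffer plus DTT, spermine, BSA, pyrophosphatase · Reagent – ATP, methionine and E. coli bulk tRNA substrates · Times – 15 min enzyme-compound preincubation, 2 h reaction, 10 min detection, 25 °C · Measured by – luminescence of leftover ATP · Evaluation – percent inhibition relative to median high and low control wells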
SMARCA2 act conf = SMARCA2 activation, confirmation screen; shares compounds with SMARCA2 activ; activation, % at 9.1 µM; hit rate 30% among 3,500; MG213 cells, MMTV-luciferase with dexamethasone, luminescence, overnight; MG213 cells expressing E1A, Rb sequestered; DMSO wells 0%, reference activator 100%;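 active means activation above its plate's cutoff, the mean activation of tested wells plus 3 SD, cut at about 7.9% in these data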
VP16 Luc act = activates GAL4-VP16 luciferase, flagging SMARCA2 activator hits. shares compounds with SMARCA2 activ. HEK293 GAL4-VP16 pG5luc reporter, luciferase luminescence; scaled: DMSO wells 0%, SAHA wells 100%. activation, % at 9.1 µM. hit rate 41% among 3,500. AID 686939;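 active means activation above the solvent-only control well mean plus 3 SD, averaged across control plates, cut at about 5.2% in these data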
Hits are given with their value; n = inactive; x = no result given. This is a sample that favours compounds with a hit; in the whole collection about 4.1% have one here.

SMILES	AHR activator	Efflux pump inh	SMARCA2 activ	TAG inh	Tb MetRS inh	SMARCA2 act conf	VP16 Luc act
CCOC(=O)CC[C@@]1(C(=O)OCC)C[C@@H](CC(=O)NCCCOC)C(=O)N2CCCC=C21	x	x	n	x	x	x	x
CN1CCSc2ccc(C(=O)Nc3cc(F)ccc3F)cc21	n	n	11	n	n	n	12
CC(=O)Nc1nc2ccccc2n1CCOc1ccccc1Cl	n	n	n	n	n	x	x
COc1ccc(-c2nc3ccccc3s2)cc1	x	x	n	n	n	x	x
O=C(NCC1COCCO1)C1CCN(S(=O)(=O)c2cccs2)CC1 (stereo not drawn)	x	x	n	x	x	x	x
Cc1cc(C)nc(N/N=C/c2c[nH]c3ccccc23)n1	n	n	n	n	n	x	x
CN(C)c1ccc(NC(=O)/C=C/c2ccccc2Cl)cc1	n	n	8.2	x	n	n	11
COc1ccccc1NC(=O)CSc1nncn1-c1cccnc1	n	n	13	x	n	n	n
Cc1nc2ccc(S(=O)(=O)NCC(=O)N(C)Cc3ccc(F)cc3)cc2s1	x	x	n	x	x	x	x
OCCN(Cc1ccccc1)Cc1ccc(Cl)cc1Cl	n	n	8.2	x	n	n	n
CCCN(C(=O)c1cn(CCC)c2ccccc12)c1ccc(Oc2cccnc2)cc1	x	x	n	x	x	x	x
O=C(CN1C(=O)CSC1=O)Nc1ccccc1N1CCOCC1	n	n	9.8	n	n	n	n
COC(=O)C1CN(Cc2ccc(F)cc2)CCS(=O)(=O)N1Cc1ccc(C(F)(F)F)cc1 (stereo not drawn)	x	x	n	x	x	x	x
CCOC(=O)c1sc(NC(=O)Cc2ccc(F)cc2)nc1C	n	n	8.4	n	n	n	n
O=C(CSc1ccccc1)Nc1ccc(N2CCOCC2)cc1	n	n	n	x	n	x	x
COc1cccc(CNS(=O)(=O)c2ccccc2Br)c1	x	x	n	x	x	x	x
Cc1ccc(NC(=O)Nc2ccc3c(c2)OCO3)c(OC(F)F)c1	x	n	8.5	n	n	9.0	9.4
CCc1cccc(Nc2cc(C)n(-c3cccc(CC)c3)c(=O)c2)c1	x	x	n	x	x	x	x
CCOc1ccc(C(=O)Nc2ccc(-c3nc4ccccc4[nH]3)cc2)cc1[N+](=O)[O-]	n	n	n	n	n	x	x
Clc1ccc(-n2ncc3c(NCc4ccccn4)ncnc32)cc1	n	n	11.5	x	n	11.3	6.0
O=C(COC(=O)c1nc(Cl)c(Cl)c(Cl)c1Cl)NCc1ccccc1	n	n	21	n	n	53	n
COC(=O)[C@@H](N[C@H](/C=C/c1ccccc1)[C@@H](O)Cc1ccccc1)c1ccccc1	x	x	n	x	x	x	x
O=C1Nc2ccccc2/C1=N\N=C\c1ccc(O)c(O)c1	n	n	9.5	n	n	n	6.4
CC(=O)Nc1c(-c2ccc(C(F)(F)F)cc2)nc2ncccn12	x	x	n	x	x	x	x
Cn1c2ccccc2c2nnc(SCCN3CCOCC3)nc21	x	x	10.5	x	n	n	n
SMILES	AHR activator	Efflux pump inh	SMARCA2 activ	TAG inh	Tb MetRS inh	SMARCA2 act conf	VP16 Luc act
CN(C)c1ccc(NC(=O)c2ccc([N+](=O)[O-])cc2Cl)cc1	n	n	9.7	x	n	7.9	12
Oc1ccc(CCNc2c3ccccc3nc3ccccc23)cc1O	n	n	8.4	x	n	24.7	n
O=C(Nc1cc(-c2ccccc2)[nH]n1)c1ccccc1F	n	n	9.3	n	n	n	10
Cc1ccccc1Cn1c(-c2ccc(=O)[nH]c2)nc2ccccc21	n	n	n	x	n	x	x
Cc1ccc(/C=C/c2nnc(-c3cccc(C)c3)o2)cc1	n	n	9.3	x	n	n	n
O=C(Nc1cccc(O)c1)c1c(O)c2ccccc2[nH]c1=O	n	n	10	x	n	n	9.3
CCCOc1cccc(/C=N/NC(=O)c2csc(C)c2C)c1	n	n	12.7	n	n	n	n
CCOC(=O)N1CCN(C(=O)C[C@H]2C[C@@]3(C(=O)OC)C(=C[C@H](C(C)(C)C)O[C@@H]3C)N(Cc3ccccc3)C2=O)CC1	x	x	n	x	x	x	x
CCCCCCCCN1C(=O)[C@@H](CC(=O)NCCc2ccccc2OC)C[C@@]2(C(=O)OC)C1=C[C@H](C1CCCC1)O[C@@H]2C	x	x	n	x	x	x	x
C/C(=N\Nc1ccc(F)cc1F)c1ccc(N2CCOCC2)cc1	n	n	n	n	n	x	x
Cc1ccc(-n2c(C)cc(-c3csc(N)n3)c2C)cc1	n	n	12	x	n	n	n
CCOc1c(Br)cc(CNc2ccc(N3CCN(C(C)=O)CC3)cc2)cc1OC	n	n	n	n	n	x	x
CC1Cc2ccccc2N1S(=O)(=O)c1cccc(C(=O)c2nccn2C)c1 (stereo not drawn)	n	n	8.6	x	n	n	n
COc1cc(/C=C2/SC(=S)N(CC(=O)NC(C)(C)C)C2=O)cc(OC)c1OC	n	n	8.0	x	n	n	n
CCCNCc1cc(Cl)c(OCC)c(Cl)c1	n	n	9.1	n	n	n	n
C=CCCC1CN(Cc2ccc(OC)cc2)S(=O)(=O)c2c(Oc3ccc(C)cc3)cccc2O1 (stereo not drawn)	x	x	n	x	x	x	x
COC(=O)[C@]12C[C@H](CC(=O)NCCCCc3ccccc3)C(=O)N(Cc3ccc(Cl)cc3Cl)C1=C[C@H](C1CCCC1)O[C@@H]2C	x	x	n	x	x	x	x
O=C(CNS(=O)(=O)c1ccc(F)cc1)N1CCN(c2ccccn2)CC1	x	x	n	x	x	x	x
Cc1ccc2nc(-c3cccc(Br)c3)c(Cc3ccccc3)n2c1	x	x	10.1	x	n	n	n
CCCC(CCC)=NNC(=O)c1ccccc1F	n	n	8.2	x	n	n	n
Cc1ccc(N2C(=O)c3cccc4c([N+](=O)[O-])ccc(c34)C2=O)c2cccnc12	n	n	n	n	n	x	x
Cc1c(/C=N/NC(=O)c2cccnc2)c2ccccc2n1Cc1ccccc1	n	n	n	x	n	x	x
CC(C)C1CC(N(C)C)=CC(=S)N1 (stereo not drawn)	x	x	n	x	x	x	x
O=C(Nc1ccccn1)c1ccc2c(c1)OCCO2	n	n	11	n	n	n	6.0
CCn1c(=O)cc(OCC(=O)N2CCCCCC2)c2ccccc21	n	n	n	n	n	x	x
Cc1csc(NC(=O)CSc2ccc(-c3ccccn3)nn2)n1	n	n	n	n	n	x	x
O=C1NC[C@H](CCCCN2C[C@H](Cc3ccc(O)cc3)N(CCc3ccc(O)cc3)C(=O)C2=O)N(CC2CCCCC2)C1=O	x	x	8.5	x	n	n	n
O=C(Nc1ccc(F)cc1)Nc1nnc(COc2ccccc2F)s1	n	n	n	n	n	x	x
COc1ccc(CC(=O)Nc2ccc(OC)c(NC(=O)c3ccco3)c2)cc1	n	n	n	n	n	x	x
OCC(Cc1ccccc1)Nc1c2ccccc2nc2ccccc12 (stereo not drawn)	n	n	9.8	n	n	n	n

High-throughput results (PubChem BioAssay)
